Bioassay records: PubChem, Sanford-Burnham Center for Chemical Genomics
Hits are enriched below; roughly 1.8% of the tested compounds scored in any of these assays.
PPC-1+TRAIL kill – compounds killing PPC-1 cancer cells with TRAIL present (potentiator screen, no TRAIL-free arm); PPC-1 cells + TRAIL, ATPLite viability luminescence; cell killing (% activity), % at 4 µM or 5 µM; 0.41% of 220,000 active; AID 1443;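 active = cell killing above 50% in the first pass at 4 µM, then a duplicate retest at 5 µM averaging 50% or more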;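 also: plate controls were cells with TRAIL plus DMSO for no effect and medium-only wells lacking cells for full effect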
iPSC survival up – increases survival of single human iPS cells | hiPSC single-cell survival, ATPlite luminescence; 100% = ROCK inhibitor wells, 0% = DMSO | survival enhancement, % at 20 µM | 0.044% of 360,000 active | AID 602274; in the data active = survival enhancement above about 18%;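 also: cells exposed to compounds for 16 hours before the ATP read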
FLuc stim CS – firefly luciferase counter-screen for stimulation assays. ATPlite luciferase biochemical, luminescence, 10 min; 0 = ATP-free wells, 1 = DMSO control. P08659. AID 1027. 200,000 tested, under 10 active. activation factor at 10 µM;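 active = luciferase activation factor, scaled between plate controls, of at least 2 with compound at 10 µM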
Target sequence (P08659 whole entry, looked up): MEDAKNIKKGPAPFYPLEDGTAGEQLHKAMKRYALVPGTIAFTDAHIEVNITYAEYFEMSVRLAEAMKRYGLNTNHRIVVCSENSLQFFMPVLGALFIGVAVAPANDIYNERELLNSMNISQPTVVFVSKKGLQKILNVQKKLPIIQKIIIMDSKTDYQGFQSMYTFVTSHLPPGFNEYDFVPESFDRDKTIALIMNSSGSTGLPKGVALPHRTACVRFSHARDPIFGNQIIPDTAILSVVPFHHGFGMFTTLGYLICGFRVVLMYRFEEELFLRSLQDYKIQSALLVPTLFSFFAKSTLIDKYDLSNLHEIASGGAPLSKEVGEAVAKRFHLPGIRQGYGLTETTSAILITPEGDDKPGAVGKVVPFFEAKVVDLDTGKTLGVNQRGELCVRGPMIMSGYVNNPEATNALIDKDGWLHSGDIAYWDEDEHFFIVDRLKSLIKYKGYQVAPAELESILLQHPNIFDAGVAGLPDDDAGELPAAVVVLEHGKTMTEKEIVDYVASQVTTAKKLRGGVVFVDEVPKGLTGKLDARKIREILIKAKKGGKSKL
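Material: luciferase plus luciferin reagent, cell-free. Medium: PBS buffer for ATP. Also added: ATP substrate, dispensed from a 10.24 µM working solution in PBS. Doses: test compounds dosed from 2 mM stocks in 100% DMSO. Incubation: 10 min post-reagent at room temperature. Technique: light output (luminescence). Read-out basis: luminescence gain marking luciferase activators.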
FLuc inh counter – counter-screen for luciferase assay inhibitors: firefly luciferase inhibition; P08659; ATPLite firefly luciferase biochemical luminescence, 10 min; inhibition, % at 10 µM; 1.5% of 200,000 active; AID 1006;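 active = inhibition above about 50% when tested at 10 µM, limit read from the data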
TRAIL sens C8 – sensitizes caspase-8 expressing cells to TRAIL | NB7+C8 cells + TRAIL, ATPlite viability luminescence | inhibition (viability loss, TRAIL sensitization), % at 10 µM | 1% of 360,000 active;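 active = compounds causing at least 50% loss of cell viability in the single-dose screen, relative to plate controls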
MIN6 prolif-1 – MIN6 beta-cell proliferation induction; MIN6 cells proliferation, ATPlite luminescence, 48 h; cells starved in 0.2% serum; 100% = growth in 10% serum; proliferation, % at 10 µM; 0.29% of 330,000 active; AID 2380;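 active = compounds whose signal lies at least 3.5 SD above the mean of all wells on their plate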;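 also: 0% = DMSO-treated cells in low-serum medium and 100% = 10% serum control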
MIN6 prolif-2 – confirmation of inducers of beta-cell replication in MIN6 cells; shares compounds with MIN6 prolif-1; MIN6 beta-cell proliferation, ATPlite luminescence, 48 h; cells kept in 0.2% serum; scaled between 0.2% and 10% serum; proliferation increase, % at 50 µM; 920 tested, under 10 active; AID 463095;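 active = proliferation increase above 40% at any of the four tested concentrations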
An asterisk follows results filed as active; nt = no result shown.

SMILES | PPC-1+TRAIL kill | iPSC survival up | FLuc stim CS | FLuc inh counter | TRAIL sens C8 | MIN6 prolif-1 | MIN6 prolif-2
CC1(C)CC(=S)Nc2ccccc2S1 | 8 | 2 | 1.1 | -6 | 1 | 11* | -6
CCc1cc(C(=O)NNC(=O)CCN2CCN(c3ccccc3)CC2)sc1C | nt | 0 | nt | nt | 11 | 13* | -3
COc1ccc(-c2cc3c(c4c2ccn4C)C2CCC3C2)cc1OC (centres undefined) | nt | 1 | nt | nt | -17 | nt | nt
Cc1ccc(N(C(=O)c2snc(C(N)=O)c2N)C(C(=O)NCC2CCCO2)c2ccc(C)o2)c(C)c1 (centres undefined) | nt | 0 | nt | nt | -2 | 17* | -6
CC(C)n1c(SCc2ccc(Cl)cc2)nc2c1c(=O)[nH]c(=O)n2C | -8 | 1 | 1 | -1 | -9 | 5.6* | -6
Cc1ccccc1OCCC(=O)OCC(=O)NC1CCCCC1 | nt | 0 | nt | nt | -4 | 0 | nt
CC1CCC(n2c(=S)[nH]c3ccccc3c2=O)CC1 (centres undefined) | -6 | 0 | 1 | -4 | 24 | 11* | -4
CCOC(=O)[C@@H](NC(=O)/C=C/[C@H]1O[C@@H](n2cc(C)c(=O)[nH]c2=O)C[C@@H]1O)C(C)C | nt | 2 | nt | nt | -1 | nt | nt
Oc1c(/C=N/Nc2cccc3cccnc23)ccc2ccccc12 | 22 | 0 | 0.9 | 6 | -6 | 0 | nt
COCCCn1c(SCC(=O)c2ccccc2)nc2ccccc2c1=O | 29 | 0 | 1 | -3 | -5 | 4 | nt
O=C(OCC(=O)N1CCN(C(=O)c2ccco2)CC1)c1ccc(Cl)nc1 | nt | 0 | nt | nt | 5 | -2 | nt
CC(C)CN1C(=O)C(=O)N(CC(=O)N2CCN(c3ccccc3)CC2)C1=O | nt | 0 | nt | nt | -11 | 0 | nt
CC(=O)c1ccc(NC(=O)c2ccc(C)c(S(=O)(=O)N3CCOCC3)c2)cc1 | nt | 0 | nt | nt | -4 | 0 | nt
COc1nc(N)nc(N)c1NS(=O)(=O)c1ccc(C)cc1 | nt | 0 | nt | nt | 4 | 9.8* | 0
CCOc1ccccc1N(CC(=O)NCCc1ccc(OC)c(OC)c1)S(=O)(=O)c1ccccc1 | nt | 0 | nt | nt | 1 | 7.1* | -1
CCOCCCNc1nc(=S)[nH]c2cc(OC)c(OC)cc12 | 2 | -5 | 1.1 | -10 | 0 | 7.2* | 0
C=CCn1c(-c2cccc(OC)c2)nc2nc3ccccc3nc21 | 12 | 3 | 1 | 4 | 19 | 9.1* | -3
N/C(=N\OC(=O)c1cc([N+](=O)[O-])ccc1Cl)c1ccccn1 | 21 | -1 | nt | nt | -13 | -4 | nt
O=C(NNC(=O)C1CCCO1)c1ccc(Cl)cc1 (centres undefined) | 11 | -1 | 1 | -1 | 1 | 8.5* | -2
CN(C)S(=O)(=O)c1cccc(NC(=O)COc2ccccc2C(=O)NCc2ccccc2)c1 | nt | 0 | nt | nt | -2 | 13* | -6
COc1ccc(-c2noc(COc3ccc4c(c3)OCO4)n2)cc1 | 22 | 0 | 1 | -1 | 9 | -3 | nt
O=C(Nc1cccnc1)c1sc2cccc(F)c2c1Cl | -10 | 0 | 0.7 | 26 | 6 | 0 | nt
CC(OC(=O)Cc1c[nH]c2ccccc12)C(=O)NC1CCCCC1C (centres undefined) | nt | 0 | nt | nt | 5 | 9 | nt
CC(NC(=O)OC(C)(C)C)C(=O)Oc1cc2oc(=O)cc(-c3ccccc3)c2cc1Cl (centres undefined) | 5 | 2 | 1 | -2 | -17 | 5.9* | -6
COc1ccc(-c2cc(C#N)nc(Oc3ccc(Cl)cc3)n2)cc1 | 18 | -1 | 1.1 | -7 | 16 | -2 | nt
SMILES | PPC-1+TRAIL kill | iPSC survival up | FLuc stim CS | FLuc inh counter | TRAIL sens C8 | MIN6 prolif-1 | MIN6 prolif-2
CCn1c(SCC(=O)NCc2ccco2)nc2ccccc2c1=O | -9 | -1 | 1 | 1 | -13 | 0 | nt
CN=C1N(C)C[C@@H]2[C@@H]3C(=O)N(C)C(=O)[C@@H]3[C@](C)(C(=O)OC)N12 | nt | 4 | nt | nt | -16 | nt | nt
C=CCOc1ccc(-c2nc3c(c(=O)[nH]c(=O)n3CCCC)n2C)cc1OC | -10 | -1 | 1.1 | -5 | -6 | 12* | 2
COc1ccc(C(=O)N=C2SC3CS(=O)(=O)CC3N2c2ccc(N(C)C)cc2)cc1OC (centres undefined) | nt | 0 | nt | nt | -2 | 14* | 3
O=C(CN1C(=O)S/C(=C/c2cccs2)C1=O)N1CCCC1 | nt | 0 | nt | nt | -8 | 10* | 3
O=C(NCC(=O)N(Cc1ccc(F)cc1)C(C(=O)NC1CCCC1)c1ccco1)c1ccco1 (centres undefined) | 10 | -1 | 1 | -3 | 17 | 7.1* | -2
COc1cc(Nc2nc3ccccc3n3nnnc23)cc(OC)c1OC | 13 | 2 | 1.1 | -5 | 24 | 10* | -6
COc1cccc(/C=N/NC(=O)C(c2ccncc2)N2CCOCC2)c1 (centres undefined) | 11 | 0 | nt | nt | -4 | -2 | nt
O=C(NC1CCC(O)CC1)c1cccnc1Sc1ccccc1Cl (centres undefined) | nt | 2 | nt | nt | -14 | -2 | nt
CCN1CN(CCc2ccccc2)CNC1=S | -6 | 1 | 1.1 | -7 | -1 | 9.3* | -3
CCOC(=O)c1c(NS(C)(=O)=O)sc2c1CCC(C)C2 (centres undefined) | 12 | 10 | 1 | -2 | -7 | 7.3* | -6
S=c1[nH]nc(CN2CCCCC2)n1Cc1ccccc1 | 6 | 0 | 1 | -5 | 7 | 8.0* | 2
COc1ccc(Cn2cc(CN3CCc4onc(-c5ccccc5OC)c4C3=O)nn2)cc1 | nt | -1 | nt | nt | 5 | nt | nt
CCN(CC)Cc1c(C(=O)N/N=C/c2ccc(C)o2)nnn1-c1nonc1N | nt | 0 | nt | nt | -8 | 0.0* | 4
Nc1cc(=O)[nH]c(SCC(=O)c2ccc(F)cc2)n1 | nt | -1 | nt | nt | 1 | 8.3* | 0
CC1CN2C(c3ccc(Cl)cc3)=CSC2=N1 (centres undefined) | nt | 0 | nt | nt | 5 | 2 | nt
COc1cccc(-c2nc(-c3ccncc3)no2)c1 | nt | 0 | nt | nt | 15 | -3 | nt
CCCNC(=O)C[C@@H]1C[C@@H]2c3cc(NS(=O)(=O)c4ccc(OC)cc4)ccc3O[C@@H]2[C@@H](CO)O1 | nt | 0 | nt | nt | -11 | nt | nt
COc1ccc(CCN(Cc2ccccn2)C(=S)Nc2cccc(C)c2)cc1OC | -2 | 0 | 1 | -5 | 11 | 8.7* | -6
CC(C)C[C@H](NC(=O)NCc1ccccc1Cl)C(=O)O | 4 | 0 | 1 | -3 | -4 | 0 | nt
CCOC(=O)Cc1csc(NC(=O)/C=C/c2ccccc2Cl)n1 | 22 | 0 | nt | nt | -1 | -3 | nt
Cn1c(=O)c2c(nc(OCc3ccccc3)n2C)n(C)c1=O | 2 | -2 | 1 | -4 | 24 | 16* | 5
